ARNT-TACC3 inh = disruptors of human ARNT/TACC3 interaction; AlphaScreen His-ARNT PAS-B/GST-TACC3 binding, luminescence; TACC3 fragment carries E629A point mutation; AID 623870; inhibition, % at 9.99 µM; Q9Y6A5; actives 0.66% (n = 390,000);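 active means mean inhibition of replicates at least 50% and at least half of replicates each reaching 50%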;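 further: 0% = complete ARNT plus TACC3 wells and 100% = ARNT alone without TACC3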
miR-122 sensor = miR-122 inhibition in Huh7 cells | actives 0.3% (n = 340,000) | activation (reporter increase), % at 12.5 µM | AID 602342 | Huh7 miR-122 Renilla luciferase sensor, 48 h; neutral wells = 0, positive control = 100;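 active means mean replicate activation score at least 90 and every replicate individually at or above 90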;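 further: higher luciferase means less miR-122 activity so hits act as miR-122 inhibitors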
F508del corr = correctors of CFTR F508del function in bronchial epithelial cells | actives 0.36% (n = 350,000) | activity (quench increase), % at 7.58 µM | AID 720511 | CFBE cells, YFP halide quenching; stimulated with forskolin plus potentiator P3; % fluorescence drop versus neutral controls;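 active means mean added fluorescence quench of at least 8% versus neutral control, with both replicates also reaching 8%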;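 further: cells transiently co-express mutant CFTR-F508del with the halide-sensitive YFP; corrector assay measuring rescue of mutant channel to the surface after 24 h compound exposure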
CAL PDZ FP-1 = blocks peptide binding to the human CAL PDZ domain | AID 602252 | inhibition, % at 24.9 µM | Q9HD26 | purified CAL PDZ, TMR-peptide fluorescence polarization, 1 h | actives 0.92% (n = 300,000);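 active means mean inhibition of at least 30% with at least half of replicates also reaching 30%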;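 further: 0% = DMSO neutral control and 100% = excess unlabeled competitor peptide PRC23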
PGC1a acetyl inh = PGC1a acetylation modulation, inhibitor mode. U2OS PGC1a acetylation, AlphaScreen anti-acetyl-lysine; with virally co-expressed GCN5 acetyltransferase. actives 0.17% (n = 350,000). AID 651687. inhibition, % at 15.6 µM;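 active means every replicate shows inhibition of at least 40%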;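 further: 0% = neutral control wells and 100% = positive control wells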
CAL PDZ FP-2 = inhibitors of human CAL PDZ peptide binding; Q9HD26; purified CAL PDZ, TMR-peptide fluorescence polarization, 1 h; inhibition, % at 20 µM; actives 0.02% (n = 330,000); AID 504414;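 active means highest replicate inhibition of at least 40%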;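 further: plate controls were DMSO neutral control wells for no effect and unlabeled competitor peptide control wells for full effect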
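Material: tagged CAL PDZ protein CerCALP, purified; buffer or medium: sodium phosphate/NaCl buffer pH 7.4 with TCEP, IgG, Thesit; also added: fluorescent TMR peptide probe; schedule: 1 h incubation at room temperature before polarization reading; technique: fluorescence polarization from S- and P-plane intensities, G-factor corrected; control set: unlabelled peptide and DMSO controls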
The depositor's hits bear a star; · = not tested or not shown; + = active, no number; [ ] = remark or other dose. Rows were chosen to be rich in hits. Some 1.7% of all compounds tested hit in one or more screens of this group.

SMILES	ARNT-TACC3 inh	miR-122 sensor	F508del corr	CAL PDZ FP-1	PGC1a acetyl inh	CAL PDZ FP-2
Cc1c(C(=O)N2CCN(S(=O)(=O)c3ccccc3)CC2)oc2ccc(Br)cc12	-2	1	0	32*	-2	-2
C[C@@H]1CN([C@H](C)CO)S(=O)(=O)c2ccc(C3=CCCCC3)cc2O[C@H]1CN(C)C	·	20[16.7 µM]	3	·	-33	·
CCCn1c(-c2ccccc2)cc(SC)c(C#N)c1=O	-1	-6	0	-2	93*	1
O=C(Nc1ccccc1)N1CCCCN2[C@@H](CO)[C@@H](c3ccc(C#Cc4ccccc4)cc3)[C@@H]2C1	9	-10[16.7 µM]	-6	·	-8	·
CCC(C)(C)NC(=O)CN(Cc1cccs1)C(=O)CCC(=O)Nc1nccs1	0	·	2	0	3	-3
c1ccc(-c2ccc3nnnn3n2)cc1	-7	·	1	0	-4	0
O=C(NCCC1=CCCCC1)C1CCC(=O)N(Cc2cccc(C(F)(F)F)c2)C1 (stereo unspecified)	-5	-2	-1	36*	-3	0
Cc1[nH]n(-c2ccc(Cl)cc2)c(=O)c1/C=N/c1nnc(-c2ccccc2)s1	+	·	·	-2	·	-2
O=C(NCc1ccccn1)c1n[nH]c2ccccc12	24*	4	·	-2	-1	-1
CO[C@@H]1CN(C)C(=O)c2cc(NC(=O)c3ccccc3)ccc2OC[C@H](C)N(CC2CC2)C[C@@H]1C	-2	15[16.7 µM]	-2	·	0	·
CN(C)c1ccc(N=Nc2ccc(S(N)(=O)=O)cc2)cc1	·	-9	4	44*	-3	-1
COCCNC(=O)C[C@@H]1CC[C@@H]2[C@H](COC[C@H](O)CN2Cc2cccc(-c3ccncc3)c2)O1	-5	11[16.7 µM]	-1	·	-4	·
C[C@H](CO)N1C[C@H](C)[C@@H](CN(C)C(=O)Nc2cccc3ccccc23)Oc2ccc(NC(=O)CCCN(C)C)cc2C1=O	·	·	-3	·	6	·
C[C@@H]1CN([C@@H](C)CO)S(=O)(=O)c2ccc(C#CCN(C)C)cc2O[C@@H]1CN(C)Cc1ccccc1	23	8[16.7 µM]	-1	·	-13	·
C[C@H]1CN([C@@H](C)CO)C(=O)CCCn2cc(nn2)CO[C@@H]1CN(C)Cc1ccc2c(c1)OCCO2	-5	1[16.7 µM]	1	·	4	·
Cc1ccccc1C(=O)c1ccccc1C(=O)c1ccccc1	-2	5	7	86*	-15	0
Cc1sc2ncnc(N3CCC(C(=O)NNC(=O)c4ccccc4Cl)CC3)c2c1C	3	-9	1	37*	·	-2
CC(C)NC(=S)N=Nc1c(O)[nH]c2ccc(C(C)C)cc12	-1	-4	-1	-3	48*	-2
C[C@@H]1CCCCO[C@@H](CN(C)C(=O)Nc2ccc3c(c2)OCO3)[C@H](C)CN([C@H](C)CO)C(=O)c2cc(NC(=O)Nc3ccc(F)cc3)ccc2O1	-2	-16[16.7 µM]	0	·	-7	·
Nc1nc(NC(=O)Cc2ccccc2)nn1-c1ccccc1	48*	-23	·	0	-2	·
COC(=O)C[C@H]1C[C@H]2c3cc(NC(=O)C4CCC4)ccc3O[C@H]2[C@@H](CO)O1	-3	4[16.7 µM]	-2	·	-4	·
C[C@H]1CN([C@@H](C)CO)C(=O)c2cc(-c3ccncc3)cnc2O[C@H]1CN(C)Cc1ccc(F)cc1	44*	-7[16.7 µM]	-2	·	4	·
C[C@H]1CN([C@@H](C)CO)S(=O)(=O)c2ccc(C#CC3(O)CCCC3)cc2O[C@H]1CN(C)C(=O)c1ccncc1	1	-3[16.7 µM]	1	·	-5	·
Cn1c(=O)n(CC(=O)Nc2ccccc2)c2ccccc21	-1	·	·	-1	·	1
CCCN1C[C@H](C)[C@H](OC)CN(C)C(=O)c2ccc(NC(=O)CC)cc2OC[C@H]1C	·	9[16.7 µM]	-1	·	5	·
SMILES	ARNT-TACC3 inh	miR-122 sensor	F508del corr	CAL PDZ FP-1	PGC1a acetyl inh	CAL PDZ FP-2
O=S(=O)(NCCC1=CCCCC1)c1cccc(S(=O)(=O)N2CCOCC2)c1	14	39	·	-2	-10	0
Cc1cc(CN(C)C(=O)c2cc(COc3ccc4ncccc4c3)on2)on1	-1	-35	2	76*	7	-2
O=C(C[C@H]1C=C[C@H](NC(=O)NC2CCCCC2)[C@@H](CO)O1)NCc1ccc(Cl)cc1	-5	·	-1	·	12	·
COc1ccc(S(=O)(=O)N(C)C[C@@H]2OCCCC[C@@H](C)Oc3ccc(NC(=O)Nc4cccc5ccccc45)cc3C(=O)N([C@@H](C)CO)C[C@H]2C)cc1	·	0[16.7 µM]	2	·	-18	·
O=C1N(Cc2ccccc2)CC2(Br)COCOC12O (stereo unspecified)	8.9*	-3	-2	-1	0	0
N#C[C@H]1[C@H](c2ccccc2-c2ccccc2)[C@@H](CO)N1C(=O)Cc1ccncc1	·	·	0	·	13	·
CCC1NC(=S)N(C2CCCCC2)C1=O (stereo unspecified)	-1	·	·	-4	55*	0
CCN(CC)c1ccc(N=Nc2nn(C)c(C)c2[N+](=O)[O-])cc1	0	-10	·	-2	15	0
O=C(CSc1nnc(CNC(=O)c2cccs2)o1)Nc1ccccc1C(F)(F)F	3	-7	-1	103*	-2	-1
C[C@H](CO)N1C[C@H](C)[C@@H](CN(C)S(=O)(=O)c2cn(C)cn2)OCCCC[C@H](C)Oc2ccc(NC(=O)CCCCCC(=O)Nc3ccccc3N)cc2C1=O	15	1[16.7 µM]	-1	·	9	·
C[C@H]1CN([C@@H](C)CO)C(=O)Cc2cc(NS(=O)(=O)c3cccs3)ccc2O[C@H]1CN(C)Cc1ccc(C(F)(F)F)cc1	16	0[16.7 µM]	-1	·	3	·
COc1cc(OC)c(-c2c3cc(O)c(=O)cc-3oc3cc(O)c(O)cc23)cc1OC	·	·	21*	-97	·	-4
O=C(NCc1ccc(F)cc1)c1c2c(nc3ccccc13)CCN(Cc1ccccc1)C2	3	·	·	57*	·	-2
NC(=S)NNc1cccc2cccnc12	65*	0	4	-5	·	2
Cc1nc(C(F)(F)F)c(C(=O)N/N=C(\N)c2ccccn2)s1	62*	·	5	5	-1	-1
Cc1ccc(S(=O)(=O)OCCC2=CC(=O)CCN2Cc2ccccc2)cc1	-4	-18	4	-2	63*	-2
CCNc1cc2n(c(=O)n1)CCc1cc(OC)c(OC)cc1-2	26	-3	·	-1	-16	-1

Screening data (PubChem BioAssay)
